Results as given in ChEMBL document CHEMBL5331111, “Synthetic Biology Facilitates Semisynthetic Development of Type V Glycopeptide Antibiotics Targeting Vancomycin-Resistant Enterococcus” (J Med Chem, 2023).
In brackets after ≈: the same amount, converted by molar mass.

Experiments:
[1] = tested on: Bacillus subtilis; assay: Antibacterial activity against Bacillus subtilis 168 assessed as reduction in bacterial growth by Mueller-Hinton broth based assay; assay type: functional
Outline: (§1)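 Broth MIC by standard procedure in Mueller-Hinton broth, for both B. subtilis 168 and S. aureus ATCC 33591.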

[2] = tested on: Enterococcus faecium; assay: Antibacterial activity against vancomycin-resistant Enterococcus faecium ATCC 700221 assessed as inhibition of bacterial growth by Mueller-Hinton broth based assay; assay type: functional
[3] = tested on: Mycolicibacterium smegmatis; assay: Antimycobacterial activity against Mycobacterium smegmatis MC2 155 assessed as inhibition of bacterial growth measured after 2 days by resazurin dye based analysis; assay type: functional; conditions: MC2 155, 48 h, time 2 day
Outline: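 Strains grown in 7H9 broth with 0.2% glycerol, 10% OADC and 0.05% Tween-80. Inoculum was about 5 × 10^5 CFU/mL, checked by plating on 7H10/OADC agar to be 3–8 × 10^5. Read at 2 days for M. smegmatis and 7 days for M. tuberculosis H37Ra, M. bovis and M. avium. Resazurin 30 μg/mL was then added for one further day. Values are averages of at least two experiments.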

[4] = tested on: Enterococcus faecalis; assay: Antibacterial activity against vancomycin-resistant Enterococcus faecalis ATCC 51299 assessed as inhibition of bacterial growth by Mueller-Hinton broth based assay; assay type: functional
[5] = tested on: Staphylococcus aureus; assay: Antibacterial activity against Staphylococcus aureus ATCC 33591 assessed as reduction in bacterial growth by Mueller-Hinton broth based assay; assay type: functional; outline: as §1
[6] = Hemolytic activity in human RBC incubated for 1 hr by absorbance based analysis; assay type: toxicity, cell-based, Erythrocyte; conditions: red blood cells (erythrocytes)
Outline: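 Human K2-EDTA blood RBCs washed twice in 150 mM NaCl, resuspended in PBS pH 7.4, then diluted 1:50. Incubated with compound at 1% final DMSO for 1 h at 37 °C and pelleted at 500g for 5 min. Supernatant absorbance read at 540 nm. Controls were DMSO-only and a Triton X-100 dilution series (20% to 0.02%).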

[7] = Cytotoxicity against HEK293 cells assessed as inhibition of cell growth incubated for 48 hrs by Cell-Titer Glo reagent based analysis; assay type: toxicity; conditions: human
Outline: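 HEK293 cells seeded at 7500 cells/well in DMEM with 10% FBS, 2 mM glutamine and pen/strep, and left 18 h at 37 °C under 5% CO2. Compound then added at 1% final DMSO and incubated 48 h. Viability read by CellTiter-Glo luminescence and normalized to DMSO-only wells. Curves fitted by 4PL constrained to 0–1.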

Row | Compound | MIC [1] [µg/mL] | MIC [2] [µg/mL] | MIC [3] [µg/mL] | MIC [4] [µg/mL] | MIC [5] [µg/mL] | IC50 at 1 h [6] [µg/mL] | IC50 at 48 h [7] [µg/mL]
1 | CN1C(=O)[C@@H]2NC(=O)[C@@H]3NC(=O)[C@@H](c4ccc(O)cc4)NC(=O)[C@H](NC(=O)C(Nc4ccc(F)cc4)c4ccc(O)cc4)Cc4c[nH]c5cc(ccc45)-c4cc3cc(c4O)Oc3ccc(cc3)C[C@H]1C(=O)N[C@@H](C(=O)O)c1ccc(O)c(c1)Oc1ccc2cc1 (some centres not stated) | 2 (≈ 1.65 µM) | 8 (≈ 6.58 µM) | > 128 | 8 (≈ 6.58 µM) | 8 (≈ 6.58 µM) |  | 
2 | CN1C(=O)[C@@H]2NC(=O)[C@@H]3NC(=O)[C@@H](c4ccc(O)cc4)NC(=O)[C@H](NC(=O)C(Nc4cc(Cl)cc(Cl)c4Cl)c4ccc(O)cc4)Cc4c[nH]c5cc(ccc45)-c4cc3cc(c4O)Oc3ccc(cc3)C[C@H]1C(=O)N[C@@H](C(=O)O)c1ccc(O)c(c1)Oc1ccc2cc1 (some centres not stated) | 4 (≈ 3.08 µM) | 16 (≈ 12.3 µM) | > 128 | 8 (≈ 6.15 µM) | 4 (≈ 3.08 µM) |  | 
3 | CN1C(=O)[C@@H]2NC(=O)[C@@H]3NC(=O)[C@@H](c4ccc(O)cc4)NC(=O)[C@H](NC(=O)C(Nc4ccsc4)c4ccc(O)cc4)Cc4c[nH]c5cc(ccc45)-c4cc3cc(c4O)Oc3ccc(cc3)C[C@H]1C(=O)N[C@@H](C(=O)O)c1ccc(O)c(c1)Oc1ccc2cc1 (some centres not stated) | 1 (≈ 0.831 µM) | 8 (≈ 6.65 µM) | > 128 | 4 (≈ 3.32 µM) | 4 (≈ 3.32 µM) |  | 
4 | CN1C(=O)[C@@H]2NC(=O)[C@@H]3NC(=O)[C@@H](c4ccc(O)cc4)NC(=O)[C@H](NC(=O)Cc4ccc(O)cc4)Cc4c[nH]c5cc(ccc45)-c4cc3cc(c4O)Oc3ccc(cc3)C[C@H]1C(=O)N[C@@H](C(=O)NCCC[N+](C)(C)C)c1ccc(O)c(c1)Oc1ccc2cc1 | 4 | 4 | 0.5 | 16 | > 128 | > 256 | > 256
5 | CN1C(=O)[C@@H]2NC(=O)[C@@H]3NC(=O)[C@@H](c4ccc(O)cc4)NC(=O)[C@H](NC(=O)C(Nc4cccc(C(F)(F)F)c4)c4ccc(O)cc4)Cc4c[nH]c5cc(ccc45)-c4cc3cc(c4O)Oc3ccc(cc3)C[C@H]1C(=O)N[C@@H](C(=O)O)c1ccc(O)c(c1)Oc1ccc2cc1 (some centres not stated) | 4 (≈ 3.16 µM) | 16 (≈ 12.6 µM) | > 128 | 8 (≈ 6.32 µM) | 8 (≈ 6.32 µM) |  | 
6 | CN1C(=O)[C@@H]2NC(=O)[C@@H]3NC(=O)[C@@H](c4ccc(O)cc4)NC(=O)[C@H](NC(=O)C(Nc4cc(O)cc(O)c4)c4ccc(O)cc4)Cc4c[nH]c5cc(ccc45)-c4cc3cc(c4O)Oc3ccc(cc3)C[C@H]1C(=O)N[C@@H](C(=O)O)c1ccc(O)c(c1)Oc1ccc2cc1 (some centres not stated) | 1 (≈ 0.814 µM) | 16 (≈ 13 µM) | > 128 | 4 (≈ 3.25 µM) | 4 (≈ 3.25 µM) |  | 
7 | CN1C(=O)[C@@H]2NC(=O)[C@@H]3NC(=O)[C@@H](c4ccc(O)cc4)NC(=O)[C@H](NC(=O)C(Nc4cccc(-c5ccc(F)cc5)c4)c4ccc(O)cc4)Cc4c[nH]c5cc(ccc45)-c4cc3cc(c4O)Oc3ccc(cc3)C[C@H]1C(=O)N[C@@H](C(=O)O)c1ccc(O)c(c1)Oc1ccc2cc1 (some centres not stated) | > 128 | 16 (≈ 12.4 µM) | > 128 | 16 (≈ 12.4 µM) | > 128 |  | 
8 | CN1C(=O)[C@@H]2NC(=O)[C@@H]3NC(=O)[C@@H](c4ccc(O)cc4)NC(=O)[C@H](NC(=O)C(N)c4ccc(O)cc4)Cc4c[nH]c5cc(ccc45)-c4cc3cc(c4O)Oc3ccc(cc3)C[C@H]1C(=O)N[C@@H](C(=O)NCCCN)c1ccc(O)c(c1)Oc1ccc2cc1 (some centres not stated) |  | 1 (≈ 0.849 µM) |  | 4 (≈ 3.4 µM) |  | > 256 | > 256
9 | CN1C(=O)[C@@H]2NC(=O)[C@@H]3NC(=O)[C@@H](c4ccc(O)cc4)NC(=O)[C@H](NC(=O)C(Nc4cccc(O)c4)c4ccc(O)cc4)Cc4c[nH]c5cc(ccc45)-c4cc3cc(c4O)Oc3ccc(cc3)C[C@H]1C(=O)N[C@@H](C(=O)O)c1ccc(O)c(c1)Oc1ccc2cc1 (some centres not stated) | 0.5 (≈ 0.412 µM) | 4 (≈ 3.3 µM) | > 128 | 4 (≈ 3.3 µM) | 4 (≈ 3.3 µM) |  | 
10 | CN(C)CCCNCCCNC(=O)[C@@H]1NC(=O)[C@@H]2Cc3ccc(cc3)Oc3cc4cc(c3O)-c3ccc5c(c[nH]c5c3)C[C@@H](NC(=O)Cc3ccc(O)cc3)C(=O)N[C@H](c3ccc(O)cc3)C(=O)N[C@H]4C(=O)N[C@@H](C(=O)N2C)c2ccc(cc2)Oc2cc1ccc2O | 8 (≈ 6.41 µM) | 2 (≈ 1.6 µM) | 1 (≈ 0.802 µM) | 16 (≈ 12.8 µM) | > 128 |  | 
11 | CN1C(=O)[C@@H]2NC(=O)[C@@H]3NC(=O)[C@@H](c4ccc(O)cc4)NC(=O)[C@H](NC(=O)C(Nc4ccc(Br)cc4)c4ccc(O)cc4)Cc4c[nH]c5cc(ccc45)-c4cc3cc(c4O)Oc3ccc(cc3)C[C@H]1C(=O)N[C@@H](C(=O)O)c1ccc(O)c(c1)Oc1ccc2cc1 (some centres not stated) | 2 (≈ 1.57 µM) | 8 (≈ 6.27 µM) | > 128 | 8 (≈ 6.27 µM) | 4 (≈ 3.13 µM) |  | 
12 | CN1C(=O)[C@@H]2NC(=O)[C@@H]3NC(=O)[C@@H](c4ccc(O)cc4)NC(=O)[C@H](NC(=O)C(Nc4cccc(F)c4F)c4ccc(O)cc4)Cc4c[nH]c5cc(ccc45)-c4cc3cc(c4O)Oc3ccc(cc3)C[C@H]1C(=O)N[C@@H](C(=O)O)c1ccc(O)c(c1)Oc1ccc2cc1 (some centres not stated) | 8 (≈ 6.49 µM) | 16 (≈ 13 µM) | > 128 | 16 (≈ 13 µM) | 16 (≈ 13 µM) |  | 
13 | CN1C(=O)[C@@H]2NC(=O)[C@@H]3NC(=O)[C@@H](c4ccc(O)cc4)NC(=O)[C@H](NC(=O)C(Nc4ccc(B(O)O)cc4)c4ccc(O)cc4)Cc4c[nH]c5cc(ccc45)-c4cc3cc(c4O)Oc3ccc(cc3)C[C@H]1C(=O)N[C@@H](C(=O)O)c1ccc(O)c(c1)Oc1ccc2cc1 (some centres not stated) | 1 (≈ 0.806 µM) | 8 (≈ 6.45 µM) | > 128 | 8 (≈ 6.45 µM) | 8 (≈ 6.45 µM) |  | 
14 | CN[C@H](CC(C)C)C(=O)N[C@H]1C(=O)N[C@@H](CC(N)=O)C(=O)N[C@H]2C(=O)N[C@H]3C(=O)N[C@H](C(=O)N[C@H](C(=O)O)c4cc(O)cc(O)c4-c4cc3ccc4O)[C@H](O)c3ccc(c(Cl)c3)Oc3cc2cc(c3O[C@@H]2O[C@H](CO)[C@@H](O)[C@H](O)[C@H]2O[C@H]2C[C@](C)(N)[C@H](O)[C@H](C)O2)Oc2ccc(cc2Cl)[C@H]1O [VANCOMYCIN] | 0.5 (≈ 0.345 µM) | > 128 | 4 (≈ 2.76 µM) | 32 (≈ 22.1 µM) |  |  | 
15 | CCCCCCNC(C(=O)N[C@@H]1Cc2c[nH]c3cc(ccc23)-c2cc3cc(c2O)Oc2ccc(cc2)C[C@H]2C(=O)N[C@@H](C(=O)O)c4ccc(O)c(c4)Oc4ccc(cc4)[C@@H](NC(=O)[C@@H]3NC(=O)[C@@H](c3ccc(O)cc3)NC1=O)C(=O)N2C)c1ccc(O)cc1 (some centres not stated) |  | 4 (≈ 3.32 µM) |  | 4 (≈ 3.32 µM) |  | > 256 | > 256
16 | CN1C(=O)[C@@H]2NC(=O)[C@@H]3NC(=O)[C@@H](c4ccc(O)cc4)NC(=O)[C@H](NC(=O)C(Nc4cccc(O)c4O)c4ccc(O)cc4)Cc4c[nH]c5cc(ccc45)-c4cc3cc(c4O)Oc3ccc(cc3)C[C@H]1C(=O)N[C@@H](C(=O)O)c1ccc(O)c(c1)Oc1ccc2cc1 (some centres not stated) | 4 (≈ 3.25 µM) | 16 (≈ 13 µM) | > 128 | 8 (≈ 6.51 µM) | 16 (≈ 13 µM) |  | 
17 | CN1C(=O)[C@@H]2NC(=O)[C@@H]3NC(=O)[C@@H](c4ccc(O)cc4)NC(=O)[C@H](NC(=O)C(Nc4ccc(O)c(O)c4O)c4ccc(O)cc4)Cc4c[nH]c5cc(ccc45)-c4cc3cc(c4O)Oc3ccc(cc3)C[C@H]1C(=O)N[C@@H](C(=O)O)c1ccc(O)c(c1)Oc1ccc2cc1 (some centres not stated) | 4 (≈ 3.21 µM) | 16 (≈ 12.8 µM) | > 128 | 8 (≈ 6.42 µM) | 16 (≈ 12.8 µM) |  | 
18 | CN1C(=O)[C@@H]2NC(=O)[C@@H]3NC(=O)[C@@H](c4ccc(O)cc4)NC(=O)[C@H](NC(=O)C(Nc4cc(F)cc(F)c4F)c4ccc(O)cc4)Cc4c[nH]c5cc(ccc45)-c4cc3cc(c4O)Oc3ccc(cc3)C[C@H]1C(=O)N[C@@H](C(=O)O)c1ccc(O)c(c1)Oc1ccc2cc1 (some centres not stated) | 4 (≈ 3.2 µM) | 4 (≈ 3.2 µM) | > 128 | 8 (≈ 6.39 µM) | 8 (≈ 6.39 µM) |  | 
19 | CN1C(=O)[C@@H]2NC(=O)[C@@H]3NC(=O)[C@@H](c4ccc(O)cc4)NC(=O)[C@H](NC(=O)C(Nc4cc(C(F)(F)F)cc(C(F)(F)F)c4)c4ccc(O)cc4)Cc4c[nH]c5cc(ccc45)-c4cc3cc(c4O)Oc3ccc(cc3)C[C@H]1C(=O)N[C@@H](C(=O)O)c1ccc(O)c(c1)Oc1ccc2cc1 (some centres not stated) | 8 (≈ 6 µM) | 8 (≈ 6 µM) | > 128 | 8 (≈ 6 µM) | 8 (≈ 6 µM) |  | 
20 | CN1C(=O)[C@@H]2NC(=O)[C@@H]3NC(=O)[C@@H](c4ccc(O)cc4)NC(=O)[C@H](NC(=O)C(NC(=O)CCCCCN)c4ccc(O)cc4)Cc4c[nH]c5cc(ccc45)-c4cc3cc(c4O)Oc3ccc(cc3)C[C@H]1C(=O)N[C@@H](C(=O)O)c1ccc(O)c(c1)Oc1ccc2cc1 (some centres not stated) |  |  |  |  | 8 (≈ 6.48 µM) | > 256 | > 256
